In the library only some 4.9% were active in any assay of this set; here they are far more common.
NF-kB neuron act: NF-kB expression increase, human neuronal cells; NF-kB reporter expression; active compounds read high; fold change at 12.5 µM; 1.6% of 190,000 active; in the data active = fold change above about 3.3
STAT3 activator: activators of IL-6 induced STAT3 signaling; U3A cells, IL-6 STAT3-luciferase reporter, luminescence; 100% = signal with IL-6 EC80 alone; activation (% of control), % at 5.6 µM; 0.91% of 190,000 active; AID 871;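 active = activation above the screen-wide mean of compound activation plus 3 SD, cut at about 130% in these data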;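 note: 0% = background luminescence of wells with medium and substrate only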
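Material: STAT1-lacking human U3A cells, STAT3 luciferase reporter | Benchmarks: IL-6-only wells as 100% reference | Probe or stimulus: IL-6 (33 ng/mL) | Timing: Compound 1 h, then IL-6 6 h at 37 °C | Detection: Luminescence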
STAT1 activator: increases IFN-gamma driven STAT1 reporter signal; NIH 3T3 STAT1-luciferase reporter, luminescence; 100% = IFN-gamma alone, no compound; activation (% of control), % at 5.5 µM; 2.6% of 200,000 active;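 active = activation above the screen-wide mean activation plus 3 SD, cut at about 130% in these data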;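 note: raw ratio to IFN-gamma control signal so 100% means no change and 0% no light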
STAT3 inh: STAT3 signaling inhibition; U3A cells, IL-6 STAT3-luciferase reporter, luminescence; host cell line lacks STAT1; inhibition, % at 5.5 µM; 0.89% of 190,000 active;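 active = inhibition above the mean inhibition across all screened compounds plus 3 SD, cut at about 44% in these data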;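 note: 0% = DMSO only wells and 100% = 100 µM nifuroxazide control wells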
APP 5'UTR act: activates APP 5'UTR luciferase reporter. 1% of 190,000 active. AID 1276. activation, % at 2 µM. SH-SY5Y APP 5'UTR luciferase reporter, luminescence; zero percent = DMSO vehicle wells;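 active = activation above a set limit, based on mean plus 3 SD of controls, cut at about 140% in these data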
STAT1 inh: inhibitors of IFN-gamma induced STAT1 signaling; 0.35% of 200,000 active; AID 920; inhibition, % at 5.5 µM; NIH 3T3 STAT1-luciferase reporter, luminescence;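 active = inhibition above a set limit, the mean inhibition across all tested compounds plus 3 SD, cut at about 34% in these data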;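 note: 0% = IFN-gamma with DMSO and 100% = IFN-gamma with 300 µM nifuroxazide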
Active calls of the source: *; . = not tested or not shown.

SMILES | NF-kB neuron act | STAT3 activator | STAT1 activator | STAT3 inh | APP 5'UTR act | STAT1 inh
CCc1cccc(Nc2cnn(C34C[C@@H]5C[C@@H](CC(CC(=O)O)(C5)C3)C4)c(=O)c2Cl)c1 | 1.16 | 109.2 | 137.8* | -10.1 | 3.2 | -42.0
O=C(NC1CCCCC1)c1cc2nc3c(c(C(F)(F)F)n2n1)CCCC3 | 2.43 | 90.7 | 129.9* | 14.2 | 50.1 | -40.1
N/C(=N\OC(=O)c1ccco1)c1ccccn1 | 2.21 | 96.7 | 116.0 | 7.2 | 77.0 | -19.6
N#C/C(=C\N1CCOCC1)c1ccccc1 | 1.41 | 103.8 | 91.3 | -3.0 | 11.4 | 9.4
CC(C)N1CCN(Cc2cccc(-n3cccn3)c2)CC1CCO (stereo not drawn) | 1.21 | 101.7 | 100.6 | 0.3 | 6.0 | -2.6
CC(=O)c1cccc(NC(=O)c2ccc(C(=O)Nc3cccc(C(C)=O)c3)nc2)c1 | 0.81 | 106.0 | 96.6 | -3.3 | -3.9 | 1.8
O=C(/C=C/c1ccc(N2CCCCC2)c([N+](=O)[O-])c1)c1ccc(O)cc1 | 3.8* | 129.9 | 142.8* | -29.1 | 121.2 | -48.8
COc1ccc(C2(C)NC(=O)N(CC(=O)Nc3ccc(-c4nc5ccc(C)cc5s4)cc3)C2=O)cc1 (stereo not drawn) | . | 87.3 | 143.8* | 19.3 | 171.0* | -51.0
O=C1c2ccccc2NC(c2ccc(O)cc2)N1/N=C/c1ccc(O)cc1 (stereo not drawn) | 1.63 | 112.5 | 121.9 | -18.0 | 12.2 | -24.7
Cc1ccc(C(=O)Nc2cccnc2N2CCN(C)CC2)cc1 | 0.99 | 98.5 | 102.6 | 4.3 | 27.6 | -3.5
CS(=O)(=O)c1ccc(S(=O)CC(=O)Oc2ccc(Cl)cc2)c([N+](=O)[O-])c1 (stereo not drawn) | 1.06 | 134.6* | 96.1 | -37.7 | -34.8 | 3.0
Cc1ccc(C(=O)CSc2nnc3ccccn23)c(C)c1 | 4.08* | 93.2 | 119.4 | 12.8 | 167.4* | -24.4
CCS(=O)(=O)c1nc(S(=O)(=O)c2ccc(Cl)cc2)c(N2CCc3ccccc3C2)s1 | 0.8 | 106.1 | 95.5 | -3.4 | 6.4 | 5.0
Cc1ccc2nc(NC(=O)c3ccc4ncsc4c3)sc2c1 | 4.12* | 103.9 | 147.4* | 0.6 | 172.2* | -52.9
COC(=O)Cc1c(OC)ccn(CCc2c[nH]c3ccccc23)c1=O | 2.66 | 106.8 | 136.1* | -2.9 | 89.6 | -38.5
C/C(=N\NC(=O)c1ccoc1C)c1cccnc1 | 11.5* | 102.1 | 142.8* | -1.6 | 152.2* | -47.8
Fc1ccccc1/C=N/Nc1ncnc2ccccc12 | 7.91* | 84.2 | 127.2 | 25.8 | 76.2 | -28.6
CCOC(=O)C1CCCN(C(=O)c2cccc(NC(=O)C(CC)CC)c2)C1 (stereo not drawn) | 1.03 | 101.0 | 101.0 | 0.1 | 7.8 | -2.5
COc1ccccc1NC(=O)Cn1nc(-c2ccc(Cl)cc2)c2ccccc2c1=O | 1.03 | 101.7 | 98.4 | -2.2 | -5.3 | 0.7
O=C(/C=C/c1ccccc1)Nc1cccc(C(=O)O)c1 | 5.06* | 9.8 | 10.6 | 107.0* | -64.3 | 95.8*
Cn1c(Oc2ccc(F)cc2F)c(C=O)c2ccccc21 | 0.95 | 95.6 | 94.5 | 9.9 | -8.5 | 2.8
O=C(NNC(=O)C1CCCN(S(=O)(=O)c2ccc3ccccc3c2)C1)C1CC1 (stereo not drawn) | 1.07 | 98.1 | 89.3 | 10.5 | -13.2 | 11.6
CC(=O)c1cccc(NC(=O)CCOc2ccccc2)c1 | 2.07 | 108.7 | 103.6 | -5.4 | 9.0 | -3.8
CC(C)=CCN1CCN(Cc2cnc(-c3ccccc3)s2)CC1CCO (stereo not drawn) | 0.97 | 103.2 | 100.2 | 8.1 | 1.4 | -1.2
COc1ccc(NC(=S)Nc2ccc3snnc3c2)cc1 | 1.4 | 93.5 | 109.0 | 10.9 | 40.9 | -11.9
SMILES | NF-kB neuron act | STAT3 activator | STAT1 activator | STAT3 inh | APP 5'UTR act | STAT1 inh
COc1ccc2nc(NC(=O)Cc3cccs3)sc2c1 | 2.92 | 95.1 | 135.6* | 6.9 | 70.7 | -45.9
Cn1cc(CN2CCc3c([nH]c4ccccc34)C2C2CCCCC2)cn1 (stereo not drawn) | 1.11 | 129.9 | 96.2 | -32.5 | -2.6 | 2.5
CN(C)CCOc1cc(Cl)cc(Cl)c1 | 4.25* | 96.2 | 95.7 | 9.3 | 14.7 | 3.0
Cc1ccc2nc(-c3ccc(SCC(=O)O)nc3)[nH]c2c1 | 0.74 | 93.2 | 95.7 | 10.3 | 13.1 | 4.7
O=C(Nc1ccccc1)C1=C[C@@H](c2ccc(Br)cc2)C[C@@H](OCCCCO)O1 | 1.46 | . | 129.1* | . | 20.6 | -29.5
CSc1cccc(NC(=O)/C=C/c2ccccc2)c1 | 2.74 | 96.6 | 133.2* | 4.6 | 109.1 | -36.4

Compound activity: PubChem BioAssay, several laboratories
